Assays:
NCI-H460 = experiment: Antiproliferative activity against human H460 cells after 96 hrs by Cell Titre-Glo luminescent assay; assay type: functional, cell-based; conditions: NCI-H460, 96 h
A2780 = experiment: Antiproliferative activity against human A2780 cells after 2 days by Alamar Blue assay; assay type: functional, cell-based; conditions: A2780, 48 h
How it was run: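 Drug-sensitive human ovarian cancer cell line; samples delivered in 1 μL of 100% DMSO per well rather than 20 μL of 1:1 DMSO–H2O. Otherwise run by a previously reported protocol.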

SMILES	IC50 (NCI-H460) [µM]	IC50 (A2780) [µM]
COc1ccc2c(c1)-c1c3c-2nccc3cc[n+]1[O-]	> 10	54.3
COc1ccc2c(c1)-c1nccc3ccnc-2c13	> 10	11.1
COc1ccc2c(c1)-c1nccc3cc[n+]([O-])c-2c13	> 100	50.3
c1ccc2c(c1)-c1nccc3ccnc-2c13 [EUPOLAURIDINE]	> 100	35.7

Results, then the molecule that gave them:

IC50 (NCI-H460) [µM]	IC50 (A2780) [µM]	SMILES
> 10	12.7	Oc1ccc2c(c1)-c1nccc3ccnc-2c13
0.57	10.3	COc1cccc2c1-c1nccc3ccnc(c13)C2=O
1.77	3.5	[O-][n+]1ccc2ccnc3c2c1-c1ccccc1-3
0.58	0.6	O=C1c2ccccc2-c2nccc3ccnc1c23 [SAMPANGINE]

Source: ChEMBL document CHEMBL1799940, “Isolation and synthesis of antiproliferative eupolauridine alkaloids of Ambavia gerrardii from the Madagascar Dry Forest” (J Nat Prod, 2011)
